From ChEMBL document CHEMBL1139455, “Three-dimensional quantitative structure-activity relationship modeling of cocaine binding by a novel human monoclonal antibody” (J Med Chem, 2004)

Experiments:
[1] = test system: Monoclonal antibody (mAb) 2E2; assay: Binding affinity against human monoclonal antibody (mAb) 2E2 relative to cocaine by ELISA method.
Procedure, shortened: (§1)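 Competition ELISA with human mAb 2E2 (from SCID mouse ascites, partially purified by sodium sulfate precipitation and protein A chromatography). Detection with biotinylated goat anti-human IgG (γ-chain-specific). IC50 obtained by three-parameter logistic fit. RBA is the competitor IC50 divided by the cocaine IC50. Values are averages of three or more independent experiments, each done in duplicate.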

[2] = test system: Monoclonal antibody (mAb) 2E2; assay: Relative binding affinity against human monoclonal antibody (mAb) 2E2 compared to cocaine
[3] = molecular target: Monoclonal antibody (mAb) 2E2; assay: Relative binding affinity against human monoclonal antibody 2E2 compared to [3H]cocaine
Procedure, shortened: (§2)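 Radioligand competition with 1 nM [3H]-cocaine diluted with 14 nM unlabeled cocaine and 0.4 nM mAb 2E2, against varying unlabeled competitor. Separation was by double-antibody precipitation (goat anti-human Fc) and read by scintillation counting. Duplicate data were fitted to a three-parameter logistic equation for IC50. RBA is the Ki of the compound divided by the Ki of cocaine. Three repeats were run.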

[4] = molecular target: Monoclonal antibody (mAb) 2E2; assay: Binding affinity towards human monoclonal antibody 2E2 using [3H]cocaine; procedure, shortened: as §2
[5] = test system: Monoclonal antibody (mAb) 2E2; assay: Binding affinity against human monoclonal antibody (mAb) 2E2 by ELISA; procedure, shortened: as §1
[6] = molecular target: Monoclonal antibody (mAb) 2E2; assay: Dissociation Constant for human monoclonal antibody 2E2 with [3H]cocaine
Procedure, shortened: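 Saturation binding of [3H]-cocaine to mAb 2E2. Bound ligand was separated by double-antibody precipitation, using goat anti-human Fc as the first antibody, and counted by liquid scintillation. Kd was fitted from counts per minute against total cocaine concentration to a binding isotherm. Points are averages of duplicates. Each experiment was run three times.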

[7] = test system: Monoclonal antibody (mAb) 2E2; assay: Relative binding affinity for human monoclonal antibody (mAb) 2E2

Compound | relative binding affinity (RBA) [1] | further results
COC(=O)[C@@H]1C2CCC(C[C@@H]1OC(=O)c1ccccc1)N2 (some centres undefined) | 4.3 | 
COC(=O)[C@H]1[C@@H](c2ccc(F)cc2)C[C@H]2CC[C@H]1N2C | 19 | 
COC(=O)[C@H]1C2CCC(C[C@@H]1OC(=O)c1ccccc1)N2 (stereo in doubt; 36) | 1100 | 
CN1C2CCC1[C@@H](C(=O)O)[C@@H](OC(=O)c1ccccc1)C2 (some centres undefined) | 9.8 | relative binding affinity (RBA) [2]: 12; Ki [3]: 43 nM
CON(C)C(=O)[C@@H]1C2CCC(C[C@@H]1OC(=O)c1ccccc1)N2C (some centres undefined) | 21 | 
C[N+]1([O-])C2CC(OC(=O)[C@H](CO)c3ccccc3)CC1C1OC12 (some centres undefined) | 130000 | 
CN(C)C(=O)[C@@H]1C2CCC(C[C@@H]1OC(=O)c1ccccc1)N2C (some centres undefined) | 7.4 | 
COC(=O)[C@@H]1C2CCC(C[C@@H]1c1ccc(I)cc1)N2C (some centres undefined) | 4.5 | 
CCOC(=O)[C@@H]1C2C(C)CC(C[C@@H]1OC(=O)c1ccccc1)N2C (some centres undefined) | 0.21 | 
CN1C2CCC1[C@@H](C(=O)Oc1ccccc1)[C@@H](c1ccc(Cl)cc1)C2 (some centres undefined) | 1.7 | 
COC(=O)C1C2CCC(C[C@@H]1c1ccc(C)cc1)N2C (single isomer, unassigned) | 14 | 
COC(=O)[C@@H]1C2CCC(C[C@@H]1c1ccc(Cl)c(Cl)c1)N2C (some centres undefined) | 8.5 | 
C[N+]1([O-])[C@@H]2CC[C@H]1C[C@@H](OC(=O)C(CO)c1ccccc1)C2 (some centres undefined) | 90000 | 
CN1C2CCC1[C@@H](C(=O)O)[C@@H](OC(=O)c1cccc(O)c1)C2 (some centres undefined) | 32 | 
COC(=O)C1C2CC[C@H](C[C@@H]1c1ccc(Cl)cc1)N2C (some centres undefined) | 9.3 | 
CN1[C@@H]2C[C@@H](OC(=O)[C@H](CO)c3ccccc3)C[C@H]1[C@@H]1O[C@H]12 | 49000 | 
COC(=O)[C@@H]1C2CC[C@H](C[C@@H]1c1ccccc1)N2C | 29 | 

Compound | relative binding affinity (RBA) [1] | further results
CCOC(=O)[C@@H]1C2CCC(C[C@@H]1OC(=O)c1ccccc1)N2C (some centres undefined) [COCAETHYLENE] | 0.74 | relative binding affinity (RBA) [2]: 0.97; Ki [3]: 3.4 nM
CN1C2CCC1[C@@H](C(=O)O)[C@@H](OC(=O)c1ccc(O)cc1)C2 (some centres undefined) | 36 | 
CN1C2CCC1CC(O)C2 (centres undefined) | 91000 | 
COC(=O)[C@@H]1C2CCC(C[C@@H]1OC(=O)c1cccc(O)c1)N2C (some centres undefined) | 8.4 | 
CNC(=O)[C@@H]1C2CCC(C[C@@H]1OC(=O)c1ccccc1)N2C (some centres undefined) | 29 | 
CN1C2CCC1[C@@H](C(N)=O)[C@@H](OC(=O)c1ccccc1)C2 (some centres undefined) | 22 | 
O=C(O[C@H]1CC2CCC(N2)[C@H]1C(=O)O)c1ccccc1 (some centres undefined) | 120 | 
CCCC[N+]1(C)C2CC(OC(=O)[C@H](CO)c3ccccc3)CC1C1OC12 (some centres undefined) | 3700 | 
COC(=O)[C@H]1C2CCC(C[C@@H]1OC(=O)c1ccccc1)N2 (stereo in doubt) | 1800 | 
C[N+]1(C)[C@@H]2C[C@@H](OC(=O)[C@H](CO)c3ccccc3)C[C@H]1[C@@H]1O[C@@H]12 | 5900 | 
COC(=O)[C@H]1[C@@H](OC(=O)c2ccccc2)C[C@@H]2CC[C@H]1N2C [COCAINE] |  | Ki [4]: 3.5 nM; relative binding affinity (RBA) [5]: 1; Kd [6]: 4.4 nM; relative binding affinity (RBA) [7]: 1
CN1C2CC(OC(=O)[C@](O)(CO)c3ccccc3)CC1C1OC12 (some centres undefined) | 59000 | 
CCCOC(=O)[C@@H]1C2CCC(C[C@@H]1OC(=O)c1ccccc1)N2C (some centres undefined) | 0.23 | 
COC(=O)C1=CCC2CCC1N2C (centres undefined) | 21000 | 
COC(=O)[C@@H]1C2CCC(C[C@@H]1O)N2C (some centres undefined) | 2500 | relative binding affinity (RBA) [2]: 1500; Ki [3]: 5200 nM
CN1C2CCC1[C@@H](C(=O)O)[C@@H](O)C2 (some centres undefined) | 28000 | relative binding affinity (RBA) [2]: 28000; Ki [3]: 95000 nM
